# Measurements as given in ChEMBL document CHEMBL1149834, “Chromomoric acid derivatives from Tectona philippinensis” (2008).
# What was measured:
# Settings in all cases: read-out: IZ
# Candida albicans [1] = experiment: Antifungal activity against Candida albicans UPCC 2168 replicate 1 assessed as clearing zone at 30 ug after 24 to 48 hrs; format: functional
# In short: (§1)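 Yeast is suspended in 0.1% peptone water, and 0.1 mL is spread on glucose yeast peptone agar with a GYP overlay at 45 °C. Three 10 mm wells per plate each get 200 µL of sample in 95% EtOH. Plates are incubated at room temperature and observed after 24–48 h. The mean clearing-zone diameter is recorded in mm.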
# [2] = test system: Trichophyton mentagrophytes; experiment: Antifungal activity against Trichophyton mentagrophytes UPCC 4193 replicate 3 assessed as clearing zone at 30 ug after 3 to 5 days
# Candida albicans [3] = experiment: Antifungal activity against Candida albicans UPCC 2168 replicate 2 assessed as clearing zone at 30 ug after 24 to 48 hrs; format: functional; in short: as §1
# Pseudomonas aeruginosa [4] = experiment: Antibacterial activity against Pseudomonas aeruginosa UPCC 1244 replicate 2 assessed as clearing zone at 30 ug after 24 to 48 hrs; format: functional
# In short: (§2)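 Agar well diffusion. 0.1 mL of bacterial suspension in 0.1% peptone water is spread on prepoured nutrient agar and overlaid with melted NA cooled to 45 °C. Three equidistant 10 mm wells each receive 200 µL of sample in 95% EtOH. Plates are incubated at room temperature and read at 24–48 h. Clearing-zone diameters are measured in mm and averaged.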
# Escherichia coli [5] = experiment: Antibacterial activity against Escherichia coli UPCC 1195 replicate 1 assessed as clearing zone at 30 ug after 24 to 48 hrs; format: functional; in short: as §2
# [6] = test system: Trichophyton mentagrophytes; experiment: Antifungal activity against Trichophyton mentagrophytes UPCC 4193 replicate 1 assessed as clearing zone at 30 ug after 3 to 5 days
# Pseudomonas aeruginosa [7] = experiment: Antibacterial activity against Pseudomonas aeruginosa UPCC 1244 replicate 3 assessed as clearing zone at 30 ug after 24 to 48 hrs; format: functional; in short: as §2
# Escherichia coli [8] = experiment: Antibacterial activity against Escherichia coli UPCC 1195 replicate 3 assessed as clearing zone at 30 ug after 24 to 48 hrs; format: functional; in short: as §2
# Pseudomonas aeruginosa [9] = experiment: Antibacterial activity against Pseudomonas aeruginosa UPCC 1244 replicate 1 assessed as clearing zone at 30 ug after 24 to 48 hrs; format: functional; in short: as §2
# [10] = test system: Trichophyton mentagrophytes; experiment: Antifungal activity against Trichophyton mentagrophytes UPCC 4193 replicate 2 assessed as clearing zone at 30 ug after 3 to 5 days
# Escherichia coli [11] = experiment: Antibacterial activity against Escherichia coli UPCC 1195 replicate 2 assessed as clearing zone at 30 ug after 24 to 48 hrs; format: functional; in short: as §2
# Candida albicans [12] = experiment: Antifungal activity against Candida albicans UPCC 2168 replicate 3 assessed as clearing zone at 30 ug after 24 to 48 hrs; format: functional; in short: as §1
# Bacillus subtilis = experiment: Antibacterial activity against Bacillus subtilis UPCC 1149 replicate 1 assessed as clearing zone at 30 ug after 24 to 48 hrs; format: functional; in short: as §2
# Staphylococcus aureus = experiment: Antibacterial activity against Staphylococcus aureus UPCC 1143 replicate 1 assessed as clearing zone at 30 ug after 24 to 48 hrs; format: functional
# In short: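 Agar well diffusion. Microbe suspended in 0.1% peptone water; 0.1 mL spread on prepoured nutrient agar, overlaid with melted medium cooled to 45 °C. Three 10 mm wells per plate, 200 µL sample in 95% EtOH per well. Incubated at room temperature and read at 24–48 h. Clearing-zone diameter measured in mm.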
SMILES,zone of inhibition at 30 µg/disc (Candida albicans [1]) [mm],zone of inhibition at 30 µg/disc [2] [mm],zone of inhibition at 30 µg/disc (Candida albicans [3]) [mm],zone of inhibition at 30 µg/disc (Pseudomonas aeruginosa [4]) [mm],zone of inhibition at 30 µg/disc (Escherichia coli [5]) [mm],zone of inhibition at 30 µg/disc [6] [mm],zone of inhibition at 30 µg/disc (Pseudomonas aeruginosa [7]) [mm],zone of inhibition at 30 µg/disc (Escherichia coli [8]) [mm],zone of inhibition at 30 µg/disc (Pseudomonas aeruginosa [9]) [mm],zone of inhibition at 30 µg/disc [10] [mm],zone of inhibition at 30 µg/disc (Escherichia coli [11]) [mm],zone of inhibition at 30 µg/disc (Candida albicans [12]) [mm],zone of inhibition at 30 µg/disc (Bacillus subtilis) [mm],zone of inhibition at 30 µg/disc (Staphylococcus aureus) [mm]
CC[C@@H]1O[C@H]1/C=C1/C(=O)C=C[C@@]1(O)CCCC[C@@H]1CCC(=O)O1,13,12,13,12,12,12,12,12,12,12,12,13,,
C/C=C/C(=O)C[C@H]1C(=O)C=C[C@@]1(O)CCCC[C@@H]1CCC(=O)O1,13,13,13,12,12,13,12,12,12,13,12,13,,
O=C(N[C@H](CO)[C@H](O)c1ccc([N+](=O)[O-])cc1)C(Cl)Cl [CHLORAMPHENICOL],,,,,23,,,,14,,,,20,25
